# Only some compounds are listed: those with a hit (about 2.2% of all), similar ones and a draw of the others.
# TDP2 inh: blocks human TDP2 phosphodiesterase activity. hit rate 0.34% among 370,000. inhibition, % at 12.8 µM. recombinant TDP2, T5PNP hydrolysis, p-nitrophenol absorbance 415 nm;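 active = inhibition above the mean of all tested compounds plus 3 SD, set per campaign, cut at about 25% in these data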;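 also: 0% = DMSO with enzyme and 100% = buffer with substrate but no TDP2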
# Target sequence (O95551 whole entry, looked up): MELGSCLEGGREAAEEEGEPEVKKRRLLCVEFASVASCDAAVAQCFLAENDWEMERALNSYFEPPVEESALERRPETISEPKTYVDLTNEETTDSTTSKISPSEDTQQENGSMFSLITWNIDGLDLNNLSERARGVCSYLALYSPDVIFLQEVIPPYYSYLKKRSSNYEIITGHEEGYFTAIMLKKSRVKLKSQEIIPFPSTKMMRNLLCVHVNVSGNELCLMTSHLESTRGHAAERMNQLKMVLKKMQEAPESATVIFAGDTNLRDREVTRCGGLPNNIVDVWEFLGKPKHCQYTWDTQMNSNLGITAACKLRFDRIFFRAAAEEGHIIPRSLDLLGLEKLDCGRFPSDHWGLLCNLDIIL
#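 System: recombinant human TDP2 / Amount: 120 nM TDP2 per well / Also added: 5 mM T5PNP chromogenic substrate / Doses: 12.8 µM single point, 1% DMSO / Incubation: 2 h at 37 °C / Detection: p-Nitrophenol epi absorbance / Evaluation: % inhibition relative to enzyme-containing and enzyme-free wells / Repeats: singlicate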
# HTRA1 inhibitor: blocks human HTRA1 serine peptidase. Q92743. recombinant HTRA1, FP-rhodamine activity-based probe, fluorescence polarization. inhibition, % at 5.96 µM. hit rate 0.5% among 340,000; in the data active = inhibition above about 36%;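 also: 0% = enzyme with DMSO and 100% = wells lacking enzyme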
# SIAE primary: blocks human sialic acid acetylesterase; hit rate 0.69% among 370,000; SIAE FP-Rh probe binding, fluorescence polarization; inhibition, % at 9.66 µM; Q9HAT2; AID 1053197;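 active = inhibition above a cutoff: mean of compounds within the control limits plus 3 SD of those, cut at about 17% in these data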;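 also: 0% = plate median of compound wells and 100% = probe without SIAE protein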
# TCR-CD3 inh: blocks the human TCR-CD3 interaction | TAMRA-labeled TCR probe fluorescence, biochemical | inhibition, % at 9.4 µM | hit rate 0.37% among 360,000 | AID 651800;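 also: recombinant mutant TCR 2C K166C tagged with TAMRA read by polarization; 0% = receptor in buffer alone and 100% = receptor with positive control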
# ABHD4 inh: inhibits mouse alpha/beta hydrolase domain 4 | hit rate 0.54% among 370,000 | inhibition, % at 8.92 µM | Q8VD66 | purified mABHD4, FP-Rh probe fluorescence polarization;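 active = inhibition exceeding the mean over every tested compound plus 3 SD, cut at about 30% in these data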;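 also: 0% = plate median of compound wells and 100% = S159A mutant with DMSO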
#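 Assay system: wild-type mouse ABHD4 protein; compound: single nominal dose of 8.92 µM, 0.89% DMSO final; schedule: 45 min + 60 min at 25 °C; measured by: FP readout, ex 525 nm / em 598 nm; evaluation: % inhibition of FP-Rh probe binding versus controls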
# LEDGF integ inh: blocks HIV-1 LEDGF/p75-dependent DNA integration; TR-FRET IN-LEDGF/p75 DNA integration, Eu/Cy5; inhibition, % at 3.7 µM; hit rate 0.64% among 370,000; AID 743269;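 active = inhibition above the screen-wide mean plus 3 SD, cut at about 13% in these data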;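 also: signal is the Cy5 over europium emission ratio at 671 and 618 nm; 0% = plate median of compound wells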
# HTRA1 inh conf: HTRA1 (human) inhibition, confirmation | shares compounds with HTRA1 inhibitor | recombinant HTRA1, FP-rhodamine activity-based probe, fluorescence polarization | inhibition, % at 5.96 µM | hit rate 66% among 1,600;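 active = mean inhibition over three repeats above a set limit taken from the earlier primary screen, cut at about 37% in these data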;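 also: 0% = HTRA1 with DMSO and 100% = wells lacking HTRA1; inhibitors block probe binding so polarization drops and inhibition rises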
# BSA probe FL: interferes with TAMRA-BSA probe, flagging TCR-CD3 hits | shares compounds with TCR-CD3 inh | TAMRA-labeled BSA probe fluorescence counterscreen | inhibition, % at 9.4 µM | hit rate 10% among 1,200 | AID 652035; in the data active = inhibition above about 23%;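 also: 0% = buffer low control and 100% = reference high control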
# TCR-CD3 conf: confirmation of human TCR-CD3 interaction inhibitors. shares compounds with TCR-CD3 inh. TAMRA-labeled TCR probe fluorescence binding assay. inhibition, % at 9.4 µM. hit rate 48% among 1,200. AID 652036
# * hit, by the source's call; / = not tested or not shown. Rule as the data show it, unless noted: active = inhibition above about 19%; inactive = the rest.
SMILES,TDP2 inh,HTRA1 inhibitor,SIAE primary,TCR-CD3 inh,ABHD4 inh,LEDGF integ inh,HTRA1 inh conf,BSA probe FL,TCR-CD3 conf
O=C1NNC(c2ccccc2)=N/C1=C\c1ccco1,-9,22,12,-1,29,6,/,/,/
COC(=O)c1ccccc1NC(=S)NC(=O)c1ccc2c(c1)OCO2,8,3,3,45*,3,-1,/,-1,-1
Cc1ccc2nc(-c3ccc(O)c(O)c3)cn2c1,3,45*,12,54*,14,23*,74*,-3,28*
COc1ccc(CCNC(=O)c2cccc(S(=O)(=O)N3CCCCC3)c2)cc1,-13,0,1,-3,-5,7,/,/,/
Cc1cc(C)n2nc(C(=O)OCC(=O)Nc3ccc(F)cc3F)nc2n1,4,5,0,-9,-1,-4,/,/,/
CCn1c(CSc2nc3ccccc3s2)nnc1SCC(=O)c1ccc(O)c(O)c1,-1,55*,-6,23*,20,5,86*,-18,29*
Cc1ccc(C2=NC(=O)/C(=C/c3cc(O)c(O)c(Br)c3)S2)cc1,-6,67*,-6,33*,22,89*,71*,-10,47*
CCN(CC)C(=O)Oc1ccc(Cl)c2cccnc12,8,-18,-1,2,2,-2,/,/,/
CCN(CC(=O)Nc1ccc(NC(C)=O)cc1)C(=O)c1ccc(NC2CC2)c([N+](=O)[O-])c1,0,-3,3,-1,0,-4,/,/,/
C=CCN1C(C(=O)OC)CN(Cc2cn(Cc3ccc(OC)cc3)nn2)CCS1(=O)=O (configuration not stated),3,/,2,/,1,-4,/,/,/
CC(C)(C)C(=O)Nc1ccc(C(=O)N/N=C/c2ccccc2OC(=O)c2ccc(Cl)cc2)cc1,-26,-17,-63,26*,-58,-3,/,25*,43*
CC(C)[C@H](NC(=O)c1ccccc1)C(=O)OCC(=O)Nc1ccc(S(=O)(=O)N2CCOCC2)cc1,12,24,8,-1,-1,3,/,/,/
O=S(=O)(O)c1cc(O)ccc1O,2,2,3,-1,2,0,/,/,/
O=S1(=O)N[C@H](Cc2ccccc2)COc2cccc(F)c21,0,/,0,2,2,-1,/,/,/
CCc1cccc(CC)c1NC(=S)NCCc1ccc(O)c(O)c1,3,67*,4,-3,11,-8,78*,/,/
CCn1cc(CCC(=O)Nc2ccc(Oc3cccnc3)cc2)c2ccccc21,3,/,3,-13,2,1,/,/,/
O=C(Oc1c(CN2CCOCC2)cc(Cl)c2cccnc12)c1ccccc1,3,37*,3,0,7,-7,7,/,/
COC(=O)C1CN(Cc2cn(Cc3ccc(C)cc3)nn2)CCS(=O)(=O)N1Cc1ccccc1 (configuration not stated),-10,/,-9,/,2,4,/,/,/
O=c1cc(-c2ccc(O)c(O)c2)oc2ccc3ccccc3c12,2,69*,4,56*,23,-4,70*,-6,48*
O=C(CCCn1c(SCC(=O)c2ccc(O)c(O)c2)nc2ccccc2c1=O)NCC1CCCO1 (configuration not stated),0,38*,8,21*,16,1,36*,-16,40*
O=C(NNC(=O)c1ccccc1O)c1ccc(Cl)c(S(=O)(=O)N2CCc3ccccc32)c1,-1,50*,-1,28*,-26,-7,50*,-6,16
COc1cccc(/C=C2\SC(=S)N(CCC(=O)NNC(=O)c3ccccc3OC)C2=O)c1,6,39*,5,41*,3,-2,33,1,22*
CCN(CC)c1cccc(OC2=NS(=O)(=O)c3ccccc32)c1,-3,46*,31*,53*,88*,-5,15,/,/
COc1ccc(OC)c(/C=N/NC(=O)C(=O)N2CCCCCC2)c1,-13,42*,-8,-10,1,2,-2,/,/
CCCCc1c(-c2ccccc2OC)ncn1Cc1cccc(F)c1,8,/,5,7,5,1,/,/,/
SMILES,TDP2 inh,HTRA1 inhibitor,SIAE primary,TCR-CD3 inh,ABHD4 inh,LEDGF integ inh,HTRA1 inh conf,BSA probe FL,TCR-CD3 conf
COc1ccc(S(=O)(=O)N(C)C[C@H]2Oc3ccc(NC(=O)Nc4ccc(C(F)(F)F)cc4)cc3C(=O)N([C@H](C)CO)C[C@@H]2C)cc1,-7,-113,-201,34*,-109,0,/,24*,47*
CCOC(=O)C1=C(Nc2ccc(Br)cc2)C(=O)N(CC)C1,2,/,4,-5,-5,2,/,/,/
CC(C)[C@H](NC(=O)c1cccc(S(=O)(=O)N2CCOCC2)c1)C(=O)OCC(=O)Nc1cccc(Br)c1,-1,37*,-15,1,-15,2,37*,/,/
CCN(CC)C1CCN(Cc2c(C(=O)N3CCCCCCC3)nc3ccc(Cl)cn23)C1 (configuration not stated),2,-3,3,8,11,-3,/,/,/
O=c1oc2ccccc2c2oc3cc(O)c(O)cc3c12,-13,82*,3,21*,55*,5,77*,-3,31*
COc1ccc(/C=N/NC(=O)c2ccc(C)cc2)cc1CN1CCN(c2ccc(F)cc2)CC1,/,-6,/,/,/,/,/,/,/
O=C(c1cccc(Cl)c1)N1CCCc2ccccc21,-3,-2,-3,28*,-1,5,/,28*,16
C[C@@]12C[C@@H]3C(=O)N(Cc4ccccc4)CC(=O)N3[C@@H]1N(S(=O)(=O)c1ccccc1)c1ccccc12,-13,/,-1,/,6,2,/,/,/
O=C(N/N=C/c1c(O)ccc2ccccc12)c1ccc[n+](CCO)c1,-1,52*,7,26*,11,-6,50*,-10,17
COC(=O)[C@]12C[C@H](CC(=O)NCc3ccc(C)o3)C(=O)N(CCC3=CCCCC3)C1=C[C@H](COCc1ccccc1)O[C@@H]2C,0,/,5,-2,1,1,/,/,/
COc1ccc(/C=C2\SC(=S)N(CCCC(=O)NNC(=O)c3ccccc3O)C2=O)cc1,-10,33,-19,31*,6,-4,/,-14,22*
CCc1cc(=O)oc2c(CN3CCCC3)c(O)c(Cl)cc12,0,2,5,1,-1,1,/,/,/
COc1ccc(/C=C/S(=O)(=O)NCc2ccccc2)c(CNC(=O)OC(C)(C)C)c1,-7,/,-3,/,-11,3,/,/,/
Oc1ccc(-c2csc(-c3cccnc3)n2)cc1O,-16,37*,-4,22*,11,4,47*,-8,16

# Assay outcomes as filed in PubChem.
